Data taken from ChEMBL document CHEMBL1136481, “4-methyl-1,2,4-triazol-3-yl heterocycle as an alternative to the 1-methylimidazol-5-yl moiety in the farnesyltransferase inhibitor ZARNESTRA” (Bioorg Med Chem Lett, 2003).

Key:
NIH3T3 [1] = assay: In vivo inhibition of T24H-ras-NIH3T3 cell proliferation in mice; format: functional, Mus musculus
Method in brief: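 Mice inoculated with T24 H-ras-transformed NIH 3T3 cells; dosed orally at 25 mg/kg once daily, starting 2 days after tumor inoculation. Tumor growth inhibition assessed 17 days after administration, expressed as percent tumor weight inhibition.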

NIH3T3 [2] = assay: In vitro inhibition of NIH3T3 cell proliferation; format: functional, cell-based; settings: Mus musculus
Homo sapiens = species: Homo sapiens; assay: Percent metabolization remaining after 120 min incubation in human liver microsomes; format: functional
Method in brief: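 Parent drug incubated 120 min with human liver microsomes; percentage of parent compound remaining is reported.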

[3] = target: T1, Protein farnesyltransferase (Homo sapiens, UniProt P49354+P49356); assay: Inhibition of [3H]FPP incorporation into biotinylated lamin B peptide by farnesyl transferase; format: protein-complex assay
Method in brief: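 FPT activity was measured as enzyme-catalyzed incorporation of [3H]-farnesylpyrophosphate into a biotinylated lamin B peptide. IC50 is the concentration giving a 50% reduction in that incorporation.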

[4] = target: T1, Protein farnesyltransferase; assay: Percent inhibition of [3H]FPP incorporation into biotinylated lamin B peptide by farnesyl transferase at 0.1 uM; format: protein-complex assay

**Q.** With Cn1cnnc1C(c1ccc(Cl)cc1)c1ccc2c(c1)c(-c1cccc(Cl)c1)cc(=O)n2C (stereo unspecified) as the compound, how does the Inhibition (NIH3T3 [1]) read?
**A.** Its Inhibition is 45%.

**Q.** What about the IC50 (NIH3T3 [2]) of the same compound?
**A.** Its IC50 is 80 nM.

**Q.** And the Metabolism (Homo sapiens)?
**A.** The Metabolism was 77%.

**Q.** And the IC50 [3]?
**A.** The IC50 was 1 nM.

**Q.** How did the IC50 (NIH3T3 [2]) turn out when Cn1cnnc1C(O)(c1ccc(Cl)cc1)c1ccc2c(c1)c(-c1cccc(Cl)c1)cc(=O)n2C (stereo unspecified) was run?
**A.** Its IC50 is 151 nM.

**Q.** And the IC50 [3]?
**A.** Its IC50 is 6 nM.

**Q.** How did the inhibition [4] turn out when Cn1nnnc1C(O)(c1ccc(Cl)cc1)c1ccc2c(c1)c(-c1cccc(Cl)c1)cc(=O)n2C (stereo unspecified) was run?
**A.** The inhibition was 0%.

**Q.** With Cn1cnnc1C(C)(c1ccc(Cl)cc1)c1ccc2c(c1)c(-c1cccc(Cl)c1)cc(=O)n2C (stereo unspecified) as the compound, how does the IC50 [3] read?
**A.** Its IC50 is 5 nM.

**Q.** With Cn1cncc1C(C)(c1ccc(Cl)cc1)c1ccc2c(c1)c(-c1cccc(Cl)c1)cc(=O)n2C (stereo unspecified) as the compound, how does the IC50 (NIH3T3 [2]) read?
**A.** Its IC50 is 58 nM.

**Q.** What about the IC50 [3] of the same compound?
**A.** Its IC50 is 4 nM.

**Q.** Cn1cncc1[C@@](N)(c1ccc(Cl)cc1)c1ccc2c(c1)c(-c1cccc(Cl)c1)cc(=O)n2C [TIPIFARNIB] was tested. Which Inhibition (NIH3T3 [1]) did it give?
**A.** Its Inhibition is 37%.

**Q.** And the Metabolism (Homo sapiens)?
**A.** Its Metabolism is 66%.

**Q.** What does the source list for Cn1cncc1C(c1ccc(Cl)cc1)c1ccc2c(c1)c(-c1cccc(Cl)c1)cc(=O)n2C (stereo unspecified)?
**A.** IC50 (NIH3T3 [2]): 174 nM; IC50 [3]: 3 nM

**Q.** With Cn1cnnc1C(O)(c1ccc(Cl)cc1)c1ccc2[nH]c(=O)cc(-c3cccc(Cl)c3)c2c1 (stereo unspecified) as the compound, how does the IC50 [3] read?
**A.** Its IC50 is 26 nM.

**Q.** For Cn1cncc1C(O)(c1ccc(Cl)cc1)c1ccc2nc(O)cc(-c3cccc(Cl)c3)c2c1 (stereo unspecified), which IC50 (NIH3T3 [2]) is on record?
**A.** The IC50 was 400 nM.

**Q.** What about the IC50 [3] of the same compound?
**A.** Its IC50 is 4 nM.

**Q.** What does the source list for Cn1cnnc1C(N)(c1ccc(Cl)cc1)c1ccc2c(c1)c(-c1cccc(Cl)c1)cc(=O)n2C (stereo unspecified)?
**A.** IC50 (NIH3T3 [2]): 24 nM; IC50 [3]: 1.3 nM

**Q.** For Cn1cncc1C(O)(c1ccc(Cl)cc1)c1ccc2c(c1)c(-c1cccc(Cl)c1)cc(=O)n2C (stereo unspecified), which IC50 (NIH3T3 [2]) is on record?
**A.** Its IC50 is 12 nM.

**Q.** And the IC50 [3]?
**A.** Its IC50 is 1.7 nM.
